From ChEMBL document CHEMBL3045256, “Design, synthesis, structure, and acaricidal/insecticidal activity of novel spirocyclic tetronic acid derivatives containing an oxalyl moiety” (2011)

What was measured:
Type in all cases: functional
Tetranychus cinnabarinus [1] = assay: Acaricidal activity against larvae of Tetranychus cinnabarinus (carmine spider mite) in sieva bean leaves assessed as mortality at 2.5 mg/kg at 25 +/-1 degC treated for 3 secs measured after 4 days; details: 96 h
Mythimna separata [2] = assay: Stomach toxicity against fourth-instar larval stage of Mythimna separata (Oriental armyworm) in compound-pretreated corn leaves assessed as mortality at 600 mg/kg at 25 +/-1 degC after 4 days
In short: (§1)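 Foliar application to oriental armyworm. Single corn leaves were laid on moistened filter paper in Petri dishes. Bioassays were run at 25 ± 1 °C.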

Tetranychus cinnabarinus [3] = assay: Acaricidal activity against eggs of Tetranychus cinnabarinus (carmine spider mite) in sieva bean leaves assessed as mortality at 0.25 mg/kg at 25 +/-1 degC treated for 3 secs measured after 4 days; details: 96 h
Tetranychus cinnabarinus [4] = assay: Acaricidal activity against eggs of Tetranychus cinnabarinus (carmine spider mite) in sieva bean leaves assessed as mortality at 5 mg/kg at 25 +/-1 degC treated for 3 secs measured after 4 days; details: 96 h
Tetranychus cinnabarinus [5] = assay: Acaricidal activity against larvae of Tetranychus cinnabarinus (carmine spider mite) in sieva bean leaves assessed as mortality at 5 mg/kg at 25 +/-1 degC treated for 3 secs measured after 4 days; details: 96 h
Helicoverpa armigera = assay: Stomach toxicity against third-instar larval stage of Helicoverpa armigerain compound-pretreated corn leaves assessed as mortality at 600 mg/kg at 25 +/-1 degC after 4 days by leaf-dip method
In short: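 Leaf-dip assay on cotton bollworm. Corn leaves were dipped in test solution and air-dried. The treated pieces were placed individually into 24-hole boxes. Run at 25 ± 1 °C.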

Tetranychus cinnabarinus [6] = assay: Acaricidal activity against eggs of Tetranychus cinnabarinus (carmine spider mite) in sieva bean leaves assessed as mortality at 0.5 mg/kg at 25 +/-1 degC treated for 3 secs measured after 4 days; details: 96 h
Tetranychus cinnabarinus [7] = assay: Acaricidal activity against larvae of Tetranychus cinnabarinus (carmine spider mite) in sieva bean leaves assessed as mortality at 0.5 mg/kg at 25 +/-1 degC treated for 3 secs measured after 4 days; details: 96 h
Ostrinia nubilalis = assay: Stomach toxicity against third-instar larval stage of Ostrinia nubilalis (European corn borer) in corn leaves assessed as mortality at 600 mg/kg at 25 +/-1 degC treated for 3-5 secs before larval infestation after 4 days by leaf-dip method; details: 96 h
In short: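 Corn leaf disks (about 5 cm) were dipped for 3–5 s and air-dried. Each disk was placed in a 7 cm glass vessel with 10 third-instar corn borer larvae. Percentage mortality was scored 4 days after treatment. Controls were acetone-treated leaves. Run at 25 ± 1 °C.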

Tetranychus cinnabarinus [8] = assay: Acaricidal activity against larvae of Tetranychus cinnabarinus (carmine spider mite) in sieva bean leaves assessed as mortality at 10 mg/kg at 25 +/-1 degC treated for 3 secs measured after 4 days; details: 96 h
Tetranychus cinnabarinus [9] = assay: Acaricidal activity against eggs of Tetranychus cinnabarinus (carmine spider mite) in sieva bean leaves assessed as mortality at 1 mg/kg at 25 +/-1 degC treated for 3 secs measured after 4 days; details: 96 h
Tetranychus cinnabarinus [10] = assay: Acaricidal activity against eggs of Tetranychus cinnabarinus (carmine spider mite) in sieva bean leaves assessed as mortality at 2.5 mg/kg at 25 +/-1 degC treated for 3 secs measured after 4 days; details: 96 h
Tetranychus cinnabarinus [11] = assay: Acaricidal activity against larvae of Tetranychus cinnabarinus (carmine spider mite) in sieva bean leaves assessed as mortality at 1 mg/kg at 25 +/-1 degC treated for 3 secs measured after 4 days; details: 96 h
Mythimna separata [12] = assay: Stomach toxicity against fourth-instar larval stage of Mythimna separata (Oriental armyworm) in compound-pretreated corn leaves assessed as mortality at 100 mg/kg at 25 +/-1 degC after 4 days; in short: as §1
Mythimna separata [13] = assay: Stomach toxicity against fourth-instar larval stage of Mythimna separata (Oriental armyworm) in compound-pretreated corn leaves assessed as mortality at 50 mg/kg at 25 +/-1 degC after 4 days; in short: as §1
Plutella xylostella = assay: Stomach toxicity against third-instar larval stage of Plutella xylostella (diamondback moth) in cabbage leaves assessed as mortality at 200 mg/kg at 25 +/-1 degC treated for 3 secs before larval infestation after 4 days by leaf-dip method; details: 96 h
In short: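 Cabbage leaf disks (6 cm × 2 cm) were dipped in test solution for 3 s and air-dried. Each disk was placed in a glass tube and given seven third-instar diamondback moth larvae. Percentage mortality was scored after 4 days. Controls were water and dimethylformamide. Each treatment was done three times at 25 ± 1 °C.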

Tetranychus cinnabarinus [14] = assay: Acaricidal activity against eggs of Tetranychus cinnabarinus (carmine spider mite) in sieva bean leaves assessed as mortality at 25 +/-1 degC treated for 3 secs measured after 4 days
Tetranychus cinnabarinus [15] = assay: Acaricidal activity against eggs of Tetranychus cinnabarinus (carmine spider mite) in sieva bean leaves assessed as mortality at 0.1 mg/kg at 25 +/-1 degC treated for 3 secs measured after 4 days; details: 96 h
Tetranychus cinnabarinus [16] = assay: Acaricidal activity against eggs of Tetranychus cinnabarinus (carmine spider mite) in sieva bean leaves assessed as mortality at 0.05 mg/kg at 25 +/-1 degC treated for 3 secs measured after 4 days; details: 96 h
Tetranychus cinnabarinus [17] = assay: Toxicity ratio of spiromesifen LC50 to compound LC50 for eggs of Tetranychus cinnabarinus (carmine spider mite) treated for 3 secs measured after 4 days
Tetranychus cinnabarinus [18] = assay: Ratio of mortality against eggs of Tetranychus cinnabarinus (carmine spider mite) to mortality against larvae of carmine spider mite

Structure (SMILES) | mortality at 2.5 mg/kg (Tetranychus cinnabarinus [1]) [%] | mortality at 600 mg/kg (Mythimna separata [2]) [%] | mortality at 0.25 mg/kg (Tetranychus cinnabarinus [3]) [%] | mortality at 5 mg/kg (Tetranychus cinnabarinus [4]) [%] | mortality at 5 mg/kg (Tetranychus cinnabarinus [5]) [%] | mortality at 600 mg/kg (Helicoverpa armigera) [%] | mortality at 0.5 mg/kg (Tetranychus cinnabarinus [6]) [%] | mortality at 0.5 mg/kg (Tetranychus cinnabarinus [7]) [%] | mortality at 600 mg/kg (Ostrinia nubilalis) [%] | mortality at 10 mg/kg (Tetranychus cinnabarinus [8]) [%] | mortality at 1 mg/kg (Tetranychus cinnabarinus [9]) [%] | mortality at 2.5 mg/kg (Tetranychus cinnabarinus [10]) [%] | mortality at 1 mg/kg (Tetranychus cinnabarinus [11]) [%] | mortality at 200 mg/kg (Plutella xylostella) [%] | other results
Cc1cc(C)c(C2=C(OC(=O)C(=O)Oc3ccc(Cl)cc3)C3(CCCC3)OC2=O)c(C)c1 | 70 | 70 | 60 | 100 | 90 | 30 | 80 | 0 | 50 | 100 | 90 | 100 | 60 |  | 
C#CCOC(=O)C(=O)OC1=C(c2c(C)cc(C)cc2C)C(=O)OC12CCCC2 |  | 50 |  | 30 | 0 | 20 |  |  | 70 | 30 |  |  |  |  | 
Cc1cc(C)c(C2=C(OC(=O)C(=O)Oc3ccccc3)C3(CCCC3)OC2=O)c(C)c1 | 80 |  |  | 100 | 90 | 20 | 50 | 20 | 60 | 100 | 70 | 100 | 50 | 60 | mortality at 100 mg/kg (Mythimna separata [12]): 100%; mortality at 50 mg/kg (Mythimna separata [13]): 0%
Cc1cc(C)c(C2=C(OC(=O)CC(C)(C)C)C3(CCCC3)OC2=O)c(C)c1 [SPIROMESIFEN] | 100 |  | 60 | 100 | 100 | 50 | 90 | 90 | 60 | 100 | 90 | 100 | 90 | 70 | mortality at 100 mg/kg (Mythimna separata [12]): 100%; mortality at 50 mg/kg (Mythimna separata [13]): 60%; LC50 (Tetranychus cinnabarinus [14]): 0.1567 mg/kg; mortality at 0.1 mg/kg (Tetranychus cinnabarinus [15]): 20%; mortality at 0.05 mg/kg (Tetranychus cinnabarinus [16]): 0%; RatioLC50 (Tetranychus cinnabarinus [17]): 1
CCOC(=O)C(=O)OC1=C(c2c(C)cc(C)cc2C)C(=O)OC12CCCC2 |  | 80 |  | 20 | 0 | 10 |  |  | 20 | 50 |  |  |  | 70 | 
Cc1cc(C)c(C2=C(OC(=O)C(=O)Oc3ccc(C(C)(C)C)cc3)C3(CCCC3)OC2=O)c(C)c1 | 90 | 80 |  | 90 | 90 | 10 |  | 40 | 10 | 100 | 50 | 70 | 60 |  | 
CCN(CC)C(=O)C(=O)OC1=C(c2c(C)cc(C)cc2C)C(=O)OC12CCCC2 | 90 |  |  | 100 | 100 | 20 | 0 |  | 30 | 100 | 60 | 100 | 70 | 85 | mortality at 100 mg/kg (Mythimna separata [12]): 100%; mortality at 50 mg/kg (Mythimna separata [13]): 40%
Cc1cc(C)c(C2=C(OC(=O)C(=O)N(C(C)C)C(C)C)C3(CCCC3)OC2=O)c(C)c1 | 40 | 50 | 80 | 100 | 80 | 40 | 100 |  | 80 | 100 | 100 | 100 |  |  | LC50 (Tetranychus cinnabarinus [14]): 0.1147 mg/kg; mortality at 0.1 mg/kg (Tetranychus cinnabarinus [15]): 40%; mortality at 0.05 mg/kg (Tetranychus cinnabarinus [16]): 10%; Ratio (Tetranychus cinnabarinus [18]): 25; RatioLC50 (Tetranychus cinnabarinus [17]): 1.4
CCN(C(=O)C(=O)OC1=C(c2c(C)cc(C)cc2C)C(=O)OC12CCCC2)c1ccc(Br)cc1 | 100 | 80 | 40 | 100 | 100 | 30 | 60 | 50 | 40 | 100 | 90 | 100 | 90 |  | 
Cc1cc(C)c(C2=C(OC(=O)C(=O)N3CCCC3)C3(CCCC3)OC2=O)c(C)c1 |  | 40 |  | 70 | 0 | 30 |  |  | 30 | 40 |  | 30 |  |  | 
CCN(C(=O)C(=O)OC1=C(c2c(C)cc(C)cc2C)C(=O)OC12CCCC2)c1ccccc1 | 90 | 40 | 30 | 100 | 100 | 40 | 50 | 60 | 40 | 100 | 90 | 100 | 80 |  | 
CCN(C(=O)C(=O)OC1=C(c2c(C)cc(C)cc2C)C(=O)OC12CCCC2)c1ccc(C)cc1C | 90 | 30 |  | 100 | 100 | 20 | 30 | 20 | 20 | 100 | 70 | 90 | 60 |  | 
CCN(C(=O)C(=O)OC1=C(c2c(C)cc(C)cc2C)C(=O)OC12CCCC2)c1ccc(C(F)(F)F)cc1 | 80 | 50 | 60 | 100 | 100 | 10 | 80 | 40 | 30 | 100 | 90 | 90 | 50 |  | 
Cc1cc(C)c(C2=C(OC(=O)C(=O)N3CCCCC3)C3(CCCC3)OC2=O)c(C)c1 | 70 | 40 | 100 | 100 | 90 | 30 | 100 |  | 40 | 100 | 100 | 100 |  |  | LC50 (Tetranychus cinnabarinus [14]): 0.0675 mg/kg; mortality at 0.1 mg/kg (Tetranychus cinnabarinus [15]): 60%; mortality at 0.05 mg/kg (Tetranychus cinnabarinus [16]): 30%; Ratio (Tetranychus cinnabarinus [18]): 25; RatioLC50 (Tetranychus cinnabarinus [17]): 2.3
Cc1cc(C)c(C2=C(OC(=O)C(=O)N(C)c3ccccc3)C3(CCCC3)OC2=O)c(C)c1 | 40 | 80 | 50 | 100 | 70 | 50 | 100 |  | 30 | 80 | 100 | 100 | 0 | 70 | 
